ChEMBL document CHEMBL1134439, “Radioiodinated styrylbenzenes and thioflavins as probes for amyloid aggregates” (J Med Chem, 2001)
Where “and” joins values, the source holds several entries; their conditions need not be identical. Identical values can stand only once.

Legend:
[1] = tested on: Mus musculus; test: Biodistribution was measured in mice heart 60 minutes after intravenous injection of [125I]-labeled styrylbenzene.; type: ADME, organism-based; conditions: in vivo, 1 h
Outline: (§1)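 ICR mice (2-3 months old, 20-30 g) under ether anesthesia received 5-10 µCi ¹²⁵I tracer in 0.15 mL saline by tail-vein injection. Animals were killed by cardiac excision at set times post-injection. Organs were removed, weighed and γ-counted. Values are % dose per organ against diluted injectate aliquots, taking blood and muscle as 7% and 40% of body weight. Mean of 3-4 mice ± SD.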

[2] = tested on: Mus musculus; test: Biodistribution was measured in mice kidney 30 minutes after intravenous injection of [125I]-labeled styrylbenzene.; type: ADME, organism-based; conditions: in vivo, 0.5 h; outline: as §1
[3] = tested on: Mus musculus; test: Biodistribution was measured in mice kidney 5 minutes after intravenous injection of [125I]-labeled styrylbenzene.; type: ADME, organism-based; conditions: in vivo; outline: as §1
[4] = tested on: Mus musculus; test: Biodistribution was measured in mice kidney 60 minutes after intravenous injection of [125I]-labeled styrylbenzene.; type: ADME, organism-based; conditions: in vivo, 1 h; outline: as §1
[5] = tested on: Mus musculus; test: Biodistribution was measured in mice liver 30 minutes after intravenous injection of [125I]-labeled styrylbenzene.; type: ADME, organism-based; conditions: in vivo, 0.5 h; outline: as §1
[6] = tested on: Mus musculus; test: Biodistribution was measured in mice liver 5 minutes after intravenous injection of [125I]-labeled styrylbenzene.; type: ADME, organism-based; conditions: in vivo; outline: as §1
[7] = tested on: Mus musculus; test: Biodistribution was measured in mice liver 60 minutes after intravenous injection of [125I]-labeled styrylbenzene.; type: ADME, organism-based; conditions: in vivo, 1 h; outline: as §1
[8] = tested on: Mus musculus; test: Biodistribution was measured in mice muscle 30 minutes after intravenous injection of [125I]-labeled styrylbenzene.; type: ADME, organism-based, Muscle tissue; conditions: in vivo, 0.5 h; outline: as §1
[9] = tested on: Mus musculus; test: Biodistribution was measured in mice muscle 5 minutes after intravenous injection of [125I]-labeled styrylbenzene.; type: ADME, organism-based, Muscle tissue; conditions: in vivo; outline: as §1
[10] = tested on: Mus musculus; test: Biodistribution was measured in mice muscle 60 minutes after intravenous injection of [125I]-labeled styrylbenzene.; type: ADME, organism-based, Muscle tissue; conditions: in vivo, 1 h; outline: as §1
[11] = tested on: Mus musculus; test: Biodistribution was measured in mice skin 30 minutes after intravenous injection of [125I]-labeled styrylbenzene.; type: ADME, organism-based, Zone of skin; conditions: in vivo, 0.5 h; outline: as §1
[12] = tested on: Mus musculus; test: Biodistribution was measured in mice skin 5 minutes after intravenous injection of [125I]-labeled styrylbenzene.; type: ADME, organism-based, Zone of skin; conditions: in vivo; outline: as §1
[13] = tested on: Mus musculus; test: Biodistribution was measured in mice skin 60 minutes after intravenous injection of [125I]-labeled styrylbenzene.; type: ADME, organism-based, Zone of skin; conditions: in vivo, 1 h; outline: as §1
[14] = tested on: Mus musculus; test: Biodistribution was measured in mice spleen 30 minutes after intravenous injection of [125I]-labeled styrylbenzene.; type: ADME, organism-based; conditions: in vivo, 0.5 h
Outline: (§2)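 ICR mice (2-3 months old, 20-30 g) under ether anesthesia; 0.15 mL saline containing 5-10 µCi ¹²⁵I tracer injected into tail vein. Sacrifice by cardiac excision at set times; organs removed, weighed, γ-counted. Expressed as % dose per organ versus diluted aliquots of injectate. Mean of three or four mice ± SD.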

[15] = tested on: Mus musculus; test: Biodistribution was measured in mice spleen 5 minutes after intravenous injection of [125I]-labeled styrylbenzene.; type: ADME, organism-based; conditions: in vivo; outline: as §2
[16] = tested on: Mus musculus; test: Biodistribution was measured in mice spleen 60 minutes after intravenous injection of [125I]-labeled styrylbenzene.; type: ADME, organism-based; conditions: in vivo, 1 h; outline: as §2
[17] = tested on: Mus musculus; test: Biodistribution was measured in mice blood 30 minutes after intravenous injection of [125I]-labeled styrylbenzene.; type: ADME, organism-based; conditions: in vivo, 0.5 h; outline: as §1
[18] = tested on: Mus musculus; test: Biodistribution was measured in mice blood 5 minutes after intravenous injection of [125I]-labeled styrylbenzene.; type: ADME, organism-based; conditions: in vivo; outline: as §1
[19] = tested on: Mus musculus; test: Biodistribution was measured in mice lung 30 minutes after intravenous injection of [125I]-labeled styrylbenzene.; type: ADME, organism-based; conditions: in vivo, 0.5 h; outline: as §1
[20] = tested on: Mus musculus; test: Biodistribution was measured in mice lung 5 minutes after intravenous injection of [125I]-labeled styrylbenzene.; type: ADME, organism-based; conditions: in vivo; outline: as §1
[21] = tested on: Mus musculus; test: Biodistribution was measured in mice lung 60 minutes after intravenous injection of [125I]-labeled styrylbenzene.; type: ADME, organism-based; conditions: in vivo, 1 h; outline: as §1
[22] = tested on: Mus musculus; test: Biodistribution was measured in mice brain 5 minutes after intravenous injection of [125I]-labeled styrylbenzene; type: ADME, organism-based; conditions: in vivo; outline: as §1
[23] = tested on: Mus musculus; test: Biodistribution was measured in mice brain 60 minutes after intravenous injection of [125I]-labeled styrylbenzene; type: ADME, organism-based; conditions: in vivo, 1 h; outline: as §1
[24] = tested on: Mus musculus; test: Biodistribution was measured in mice heart 30 minutes after intravenous injection of [125I]-labeled styrylbenzene.; type: ADME, organism-based; conditions: in vivo, 0.5 h; outline: as §1
[25] = tested on: Mus musculus; test: Biodistribution was measured in mice heart 5 minutes after intravenous injection of [125I]-labeled styrylbenzene.; type: ADME, organism-based; conditions: in vivo; outline: as §1
[26] = tested on: Mus musculus; test: Biodistribution was measured in mice blood 60 minutes after intravenous injection of [125I]-labeled styrylbenzene.; type: ADME, organism-based; conditions: in vivo, 1 h; outline: as §1
[27] = tested on: Mus musculus; test: Biodistribution was measured in mice brain 30 minutes after intravenous injection of [125I]-labeled styrylbenzene; type: ADME, organism-based; conditions: in vivo, 0.5 h; outline: as §1
[28] = biological target: T1, Amyloid-beta precursor protein (Homo sapiens, UniProt P05067); test: Inhibition constant for amyloid beta compared to [125I]TZDM
Outline: (§3)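 Aβ(1-40) or Aβ(1-42) aggregated at 0.5 or 0.25 mg/mL respectively in pH 7.4 buffer (10 mM sodium phosphate, 1 mM EDTA), 37 °C, 36-42 h with shaking. Competition against ¹²⁵I radioligand with fibrils 10-50 nM (final), 10% EtOH, 1 mL. Incubation 3 h room temperature. Bound ligand collected by GF/B filtration, γ-counted. Ki by nonlinear regression. Mean ± SEM, three experiments in duplicate.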

[29] = biological target: T1, Amyloid-beta precursor protein; test: Inhibition constant for aggregates of amyloid beta compared to [125I]IMSB; outline: as §3

T1 sequence (P05067 whole entry): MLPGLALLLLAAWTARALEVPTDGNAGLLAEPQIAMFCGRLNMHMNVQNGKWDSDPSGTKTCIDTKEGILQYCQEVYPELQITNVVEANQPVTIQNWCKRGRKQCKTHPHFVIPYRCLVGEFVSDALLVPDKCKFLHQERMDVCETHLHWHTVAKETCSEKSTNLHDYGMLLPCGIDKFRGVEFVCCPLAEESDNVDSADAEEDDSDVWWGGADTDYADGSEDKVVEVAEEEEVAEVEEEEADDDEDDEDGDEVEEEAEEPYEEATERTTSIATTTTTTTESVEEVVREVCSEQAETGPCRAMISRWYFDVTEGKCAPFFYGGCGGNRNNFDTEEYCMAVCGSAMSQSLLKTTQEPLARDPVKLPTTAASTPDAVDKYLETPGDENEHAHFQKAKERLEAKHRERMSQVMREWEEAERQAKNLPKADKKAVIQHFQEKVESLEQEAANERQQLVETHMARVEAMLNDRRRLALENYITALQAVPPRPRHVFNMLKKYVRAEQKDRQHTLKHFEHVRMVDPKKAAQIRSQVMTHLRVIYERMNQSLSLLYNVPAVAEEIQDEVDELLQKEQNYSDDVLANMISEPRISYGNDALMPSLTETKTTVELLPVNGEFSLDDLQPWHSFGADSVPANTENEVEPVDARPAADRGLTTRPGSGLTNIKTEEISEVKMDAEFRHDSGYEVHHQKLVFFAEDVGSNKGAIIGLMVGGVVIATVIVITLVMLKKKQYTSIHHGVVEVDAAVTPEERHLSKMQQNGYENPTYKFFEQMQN

## COc1ccc(/C=C/c2ccc(/C=C/c3ccc(OC)c(C(=O)O)c3)c(I)c2)cc1C(=O)O
[1]
  Dose/organ: 0.12%
[2]
  Dose/organ: 0.46%
[3]
  Dose/organ: 1.31%
[4]
  Dose/organ: 0.23%
[5]
  Dose/organ: 24.47%
[6]
  Dose/organ: 47.85%
[7]
  Dose/organ: 6.14%
[8]
  Dose/organ: 1.82%
[9]
  Dose/organ: 3.16%
[10]
  Dose/organ: 1.3%
[11]
  Dose/organ: 1.44%
[12]
  Dose/organ: 1.56%
[13]
  Dose/organ: 1.02%
[14]
  Dose/organ: 0.07%
[15]
  Dose/organ: 0.17%
[16]
  Dose/organ: 0.03%
[17]
  Dose/organ: 5.19%
[18]
  Dose/organ: 22.52%
[19]
  Dose/organ: 0.31%
[20]
  Dose/organ: 0.89%
[21]
  Dose/organ: 0.16%
[22]
  Dose/organ: 0.14%
[23]
  Dose/organ: 0.02%
[24]
  Dose/organ: 0.18%
[25]
  Dose/organ: 0.43%
[26]
  Dose/organ: 2.17%
[27]
  Dose/organ: 0.03%
[28]
  Ki: > 1000 nM
[29]
  Ki: 0.17 nM and 0.8 nM
